According to article PMC3085959 (Journal of medicinal chemistry, 2011):
pKi: −log10 of the molar value. “Also recorded” adds a separate entry of the source.

Assays:
[1] = target: serotonin transporter (SERT) (Rattus norvegicus, UniProt P31652); test: Inhibition of [3H]serotonin uptake by SERT in rat cerebral cortex; format: biochemical
[2] = target: dopamine transporter (DAT) (Rattus norvegicus, UniProt P23977); test: Inhibition of [3H]dopamine uptake by DAT in rat striatum; format: biochemical
Sequence of dopamine transporter (DAT) (P23977 whole entry): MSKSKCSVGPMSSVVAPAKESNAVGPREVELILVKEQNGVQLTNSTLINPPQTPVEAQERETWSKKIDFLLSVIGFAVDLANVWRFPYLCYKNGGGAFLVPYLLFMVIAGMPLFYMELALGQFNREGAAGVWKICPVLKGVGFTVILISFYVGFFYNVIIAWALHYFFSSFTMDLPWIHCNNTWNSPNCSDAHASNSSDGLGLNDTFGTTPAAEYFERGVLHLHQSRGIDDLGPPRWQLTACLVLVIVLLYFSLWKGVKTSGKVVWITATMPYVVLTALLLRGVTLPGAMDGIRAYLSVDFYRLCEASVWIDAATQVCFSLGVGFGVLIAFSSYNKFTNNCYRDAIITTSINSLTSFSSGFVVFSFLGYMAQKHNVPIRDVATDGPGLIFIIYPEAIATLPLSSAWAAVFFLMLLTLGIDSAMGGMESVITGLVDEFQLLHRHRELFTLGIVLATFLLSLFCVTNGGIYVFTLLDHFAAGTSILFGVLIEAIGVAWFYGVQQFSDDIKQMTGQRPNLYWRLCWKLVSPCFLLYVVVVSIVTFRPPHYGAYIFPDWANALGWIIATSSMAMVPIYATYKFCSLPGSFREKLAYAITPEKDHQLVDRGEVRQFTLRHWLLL

rats = test: Rat forced swim test; format: in vivo; details: 10 mg/kg i.p., sub-chronic, 1 h before test, compared to vehicle
How it was run: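 Male Sprague-Dawley rats (200–225 g), naive, used once, tested in cylinders of 24–25 °C water, 22 cm deep. A 15 min pretest was followed 24 h later by a 5 min test. Dosing was i.p. in 10% β-hydroxypropyl cyclodextrin (2 mL/kg), 15 min after pretest and 1 h before test. Imipramine 15 mg/kg was the reference. Blinded video immobility scoring, one-way ANOVA.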

[3] = test system: cloned human dopamine receptor subtypes, serotonin receptor subtypes, alpha-adrenergic receptors, and opioid receptors; test: CNS receptor screening, NIMH PDSP primary binding assays; details: 10 μM

Sequence of serotonin transporter (SERT) (P31652 whole entry): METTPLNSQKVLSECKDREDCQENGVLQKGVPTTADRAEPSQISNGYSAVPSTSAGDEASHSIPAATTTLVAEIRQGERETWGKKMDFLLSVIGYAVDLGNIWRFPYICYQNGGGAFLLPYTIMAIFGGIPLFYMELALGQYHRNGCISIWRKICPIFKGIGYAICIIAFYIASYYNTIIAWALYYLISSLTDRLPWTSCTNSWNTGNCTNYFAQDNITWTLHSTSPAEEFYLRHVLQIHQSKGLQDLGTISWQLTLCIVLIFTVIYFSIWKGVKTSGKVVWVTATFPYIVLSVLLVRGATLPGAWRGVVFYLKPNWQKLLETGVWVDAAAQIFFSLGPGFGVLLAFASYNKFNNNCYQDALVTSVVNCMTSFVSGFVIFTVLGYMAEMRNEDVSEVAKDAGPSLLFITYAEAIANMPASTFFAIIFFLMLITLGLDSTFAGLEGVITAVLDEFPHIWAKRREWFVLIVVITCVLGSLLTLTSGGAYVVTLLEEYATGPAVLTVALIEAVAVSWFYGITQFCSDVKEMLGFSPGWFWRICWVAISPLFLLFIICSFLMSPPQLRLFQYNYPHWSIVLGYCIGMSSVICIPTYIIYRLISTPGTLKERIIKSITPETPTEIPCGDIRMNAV

pKi [1] | pKi [2] | Inhibition in CNS receptor screening, majority of the receptor target sites [3] | Inhibition in CNS receptor screening, a few other target sites ([3]; only marginally so in some cases) | Compound | Effect on duration of immobility in the forced swimming test (rats)
7.89 | 7.80 | – | – | c1ccc(C(c2ccccc2)[C@@H]2CC[C@H](NCc3cccs3)CO2)cc1 [Compound 10g, (3S,6S)-6-benzhydryl-N-(thiophen-2-ylmethyl)tetrahydro-2H-pyran-3-amine] | –
– | – | less than 50% | greater than 50% | Oc1cccc(CN[C@H]2CC[C@@H](C(c3ccccc3)c3ccccc3)OC2)c1 [Compound 10f, 3-((((3S,6S)-6-benzhydryltetrahydro-2H-pyran-3-yl)amino)methyl)phenol] | significant reduction of immobility; also recorded: high efficacy in reducing immobility; also recorded: more efficacious than imipramine
